Results on 5 compounds are retold here after ChEMBL document CHEMBL1146075, “Synthesis and anti-BVDV activity of acridones as new potential antiviral agents” (J Med Chem, 2006).

Assay [1] concerns Bovine viral diarrhea virus 1. Briefly: Antiviral activity against BVDV NADL in MDBK cells. It is filed as functional, organism-based. To be noted: Bovine viral diarrhea virus isolates and strains. Put shortly: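 MDBK cells seeded 20 × 10^3/well in MEM with 5% heat-inactivated FCS, confluent after 24 h; serial 3-fold compound dilutions added, then virus at MOI 0.5 (line 2: NADL F224S mutant). 5 days at 37 °C, then ethanol fixation and Giemsa staining. CPE scored microscopically 0–10 per well. EC50 by logarithmic interpolation; mean ± SD of at least three experiments.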

The test system of assay [2] is MDBK441. Briefly: Cytotoxicity against MDBK cells. The format is functional. To be noted: Bos taurus. Put shortly:
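Cells seeded the day before, then given serial compound dilutions and left to proliferate 3 days at 37 °C. MDBK: 10^4/well in MEM-FCS. Huh 5-2: 5 × 10^3/well in complete DMEM. Cell number read by MTS/PMS. CC50 is the concentration inhibiting cell growth by 50%.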

For assay [3], the system named is MDBK441. Briefly: Selectivity index (CC50/EC50) for inhibition of BVDV NADL in MDBK cells. The format is functional. An outline of the steps:
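SI = CC50/EC50. EC50 comes from a 5-day Giemsa-stained CPE assay in MDBK cells at MOI 0.5; CC50 from a 3-day MTS/PMS proliferation assay. Means of at least three experiments. Line 10 uses the NADL F224S mutant.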

Assay [4] relates to Human alphaherpesvirus 1. Description: Antiviral activity against HSV1 KOS in E6SM cells. It is filed as functional, organism-based.
The subject of assay [5] is Human alphaherpesvirus 2. Description: Antiviral activity against HSV2 G in E6SM cells. It is filed as functional, organism-based.
Assay [6] relates to Vaccinia virus. Description: Antiviral activity against vaccinia virus in E6SM cells. It is filed as functional, organism-based. The note with it: Orthopoxvirus vaccinia.
Assay [7] has as its system Vesicular stomatitis virus. Briefly: Antiviral activity against vesicular stomatitis virus in E6SM cells. It is filed as functional, organism-based.
Assay [8] relates to Human betaherpesvirus 5. Briefly: Antiviral activity against HCMV AD169 in human embryonic lung cells. The format is functional, organism-based.
Assay [9] has as its system Human betaherpesvirus 5. Description: Antiviral activity against HCMV Davis in human embryonic lung cells. It is filed as functional, organism-based.
In assay [10] the test system is Respiratory syncytial virus. Briefly: Antiviral activity against respiratory syncytial virus […] in HeLa cells. It is filed as functional, organism-based.
Assay [11] deals with Coxsackievirus B4. Briefly: Antiviral activity against coxsackie virus B4 in vero cells. The format is functional, organism-based.
Assay [12] relates to Human respirovirus 3. Description: Antiviral activity against parainfluenza3 virus in vero cells. The format is functional, organism-based.
Assay [13] concerns Mammalian orthoreovirus 1. Briefly: Antiviral activity against Reovirus1 in vero cells. It is filed as functional, organism-based.
The subject of assay [14] is Sindbis virus. Description: Antiviral activity against sindbis virus in vero cells. It is filed as functional, organism-based.
The subject of assay [15] is Punta Toro virus. Briefly: Antiviral activity against Punta Toro virus in vero cells. The format is functional, organism-based.
For assay [16], the system named is Human immunodeficiency virus 1. Briefly: Antiviral activity against HIV1 3B in MT4 cells. The format is functional, organism-based.
In assay [17] the test system is Human immunodeficiency virus 2. Description: Antiviral activity against HIV2 ROD in MT4 cells. The format is functional, organism-based.

≈ marks a conversion by molar mass, not a printed value. Calls of active or inactive are those of the source. The calls are words filed in the database; no cut-off is given here.

The term EC50 denotes the concentration at which the effect is half-maximal. A higher EC50 goes with a need for much substance. As a reminder, the CC50 is the concentration that lowers cell viability or growth by half. For the compound `COc1cc(OC)c2c(=O)c3cc([N+](=O)[O-])c(N4CCN(c5ccccn5)CC4)cc3n(C)c2c1`, in assay [1], the EC50 was 18 mg/L (≈ 37.9 µM). Also, the CC50 in [2] was greater than 100 mg/L. This compound also came in with a Selectivity index in [3] greater than 6. Further, the outcome in [4], in [5], in assay [6], in assay [7], in assay [8] and in assay [9] was inactive. The result in assay [10], in assay [11], in assay [12], in assay [13], in [14] and in assay [15] was inactive. For the same compound, the outcome in assay [16] and in [17] was inactive.
`COc1cc(OC)c2c(=O)c3cc(N)c(N4CCN(c5ccccn5)CC4)cc3n(C)c2c1` returned a half-maximal effective concentration (EC50) in assay [1] greater than 100 mg/L. In assay [2], the CC50 is greater than 100 mg/L. The compound further displayed a Selectivity index in [3] of 1. The result in assay [4], in assay [5], in assay [6], in [7], in assay [8] and in assay [9] was inactive. Also, the outcome in [10], in assay [11], in assay [12], in assay [13], in assay [14] and in assay [15] was inactive. Besides, the outcome in assay [16] and in assay [17] was inactive.
`Cn1c2cc(Cl)c(N)cc2c(=O)c2c(O)cc(O)cc21`: it took 5 mg/L (≈ 17.2 µM) to reach half-maximal cytotoxicity in [2] (CC50). This compound came in with a Selectivity index in assay [3] of 13. Further, the result in assay [4], in [5], in assay [6], in [7], in [8] and in [9] was inactive. Also, the outcome in assay [10], in [11], in [12], in assay [13], in assay [14] and in assay [15] was inactive. The result in assay [16] and in assay [17] was inactive.
In assay [2], `COc1cc(O)c2c(=O)c3cc(N)c(N4CCN(c5ccccn5)CC4)cc3n(C)c2c1` had a CC50 greater than 100 mg/L. Further, in assay [3], the Selectivity index is recorded as greater than 25. The result in assay [4], in assay [5], in [6], in assay [7], in [8] and in assay [9] was inactive. Also, the outcome in [10], in assay [11], in assay [12], in assay [13], in [14] and in assay [15] was inactive. The outcome in assay [16] and in assay [17] was inactive.
In turn, `COc1cc(O)c2c(=O)c3cc(N)c(Cl)cc3n(C)c2c1` returned a CC50 in assay [2] greater than 33 mg/L. In [3], this compound returned a Selectivity index greater than 47. The outcome in assay [4], in [5], in assay [6], in [7], in assay [8] and in [9] was inactive. Also, the result in assay [10], in assay [11], in [12], in [13], in assay [14] and in assay [15] was inactive. Moreover, the result in assay [16] and in assay [17] was inactive.
